# In PubChem BioAssay AID463111 (Johns Hopkins Ion Channel Center, 2010):
# Among all 310,000 compounds or so, about 2,800 (0.9%) were called active. This is one part of a sample in which actives are shown more often than they occur.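 The calls were made as follows: active = B-score of the integrated calcium signal more than 4 SD below the library mean, with starting fluorescence not abnormally high; inactive = the rest.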
# Assay: RGS4 potentiators or activators, primary screen, cell-based, HEK293 M3R inducible RGS4, calcium flux (AID 463111);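 as to B-score: negative B-score means reduced calcium response which marks RGS4 activation or potentiation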
# Settings: HEK293 M3R/inducible RGS4, carbachol calcium flux Fluo4, at 10 µM; hits give low values
# Method in brief: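 Material: Inducible-RGS4 HEK293 cells carrying M3 receptor; also added: carbachol at ECmax as muscarinic agonist stimulus; incubation: compound preincubation 20 min at room temperature before agonist; signal: Fluo4-AM (2 µM) calcium-flux fluorescence, kinetic read; measure: integrated calcium ratio converted to B score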
row,Compound,B-score
1,O=C(/C=C/c1ccc(F)cc1)Nc1cccc(S(=O)(=O)Nc2cccc(C(F)(F)F)c2)c1,inactive
2,CCCN(CCC)c1nc2c(C)cccn2c(=O)c1/C=C1/SC(=S)N(Cc2ccco2)C1=O,inactive
3,CC1(C)C=C2[C@H]3CC[C@@H]4[C@@]5(C)CCC(=O)C(C)(C)[C@@H]5CC[C@@]4(C)[C@]3(C)CC[C@@]2(C(=O)O)CC1,-9.3 (active)
4,O=C(NCC1CCCO1)c1cc(-c2ccccc2)nc2ccccc12 (stereo unspecified),inactive
5,Cc1ccc(C)c(-c2nnc(NC(=O)CS(=O)(=O)c3ccccc3)o2)c1,inactive
6,O=C1c2ccccc2C(=O)N1c1cccc2ccccc12,inactive
7,COc1cc(Cl)ccc1OCc1cc(C(=O)N2CC[C@@H]3CCCC[C@H]3C2)no1,inactive
8,O=C(CCCOc1ccc(Cl)cc1Cl)NNC(=O)C1CCC1,inactive
9,CN1CCC(OC(=O)COc2ccc(Cl)cc2Cl)CC1,-7.11 (active)
10,Cc1ccc(OCCCCN2CCCCC2)c(Br)c1,-7.76 (active)
11,CSc1nnnn1-c1c(C)cc(C)cc1C,inactive
12,CCC(CC)COC(=O)C1=C(C)NC(=O)NC1c1ccc([N+](=O)[O-])cc1 (stereo unspecified),inactive
13,CCSc1nc(=S)n(CC)c(C)c1C(C)=O,inactive
14,CCOc1ccc(NC(=O)COc2ccc(S(=O)(=O)N3CCCC3)cc2)cc1,inactive
15,CC1CCN(c2ccc(S(=O)(=O)Nc3cc(C(=O)O)cc(C(=O)O)c3)cc2[N+](=O)[O-])CC1,inactive
16,CC(=O)C1C(c2ccc(Cl)cc2)c2c(n[nH]c2C)CC1(C)O (stereo unspecified),inactive
17,CCC(=O)c1ccc(N2CCN(C(=O)c3cc([N+](=O)[O-])ccc3F)CC2)c(F)c1,inactive
18,O=c1[nH]cccc1-c1nc2ccccc2n1Cc1ccc(Cl)cc1,inactive
19,Cc1ccc(SCC(=O)Nc2ccc3c(c2)OCCO3)cc1,inactive
20,CNC(=O)c1sc(NCc2ccccc2OC)nc1C,inactive
21,CCCCOc1ccc(C(=O)NN2CCN(C)CC2)cc1,inactive
22,CN1CCN(C(=O)N2c3ccccc3CCc3ccccc32)CC1,-9.54 (active)
23,Cc1cc(C)cc(C(=O)N2CCN=C2SCc2ccc([N+](=O)[O-])cc2)c1,-8.97 (active)
24,N#Cc1ccc(/C=C2\CCn3c2nc2cc(C(=O)O)ccc2c3=O)cc1,inactive
25,O=C(NCc1ccccc1)[C@H]1C[C@@H]1[C@H](NP(=O)(c1ccccc1)c1ccccc1)c1ccccc1,inactive
26,Cc1cc2oc(=O)cc(CN(C)Cc3ccc(OC(F)F)cc3)c2cc1Cl,-7.56 (active)

row,Compound,B-score
1,COCCCNC(=S)NC(=O)c1ccccc1,inactive
2,CC(C)Cn1c(N2CCN(C(=O)/C=C/c3ccccc3)CC2)nc2ccccc21,inactive
3,CC(C)(C)NCCCOc1ccc(Cl)cc1C(C)(C)C,inactive
4,COc1ccc(-c2csc3ncnc(N4CCN(S(=O)(=O)c5cccc(F)c5)CC4)c23)cc1,-7.35 (active)
5,O=C(NC1(C(F)(F)F)NC(=O)N(Cc2cccnc2)C1=O)c1ccccc1Cl (stereo unspecified),inactive
6,O=C(Nc1ccc([N+](=O)[O-])cc1)C1CC12CCC2 (stereo unspecified),inactive
7,Cc1c(NS(=O)(=O)c2ccc(NC3CCCC3)c([N+](=O)[O-])c2)c(=O)n(-c2ccccc2)n1C,inactive
8,COc1cccc(/C=N/Nc2cc(C)nc(-c3ccccc3O)n2)c1O,-11.4 (active)
9,Cc1cccc2c1-c1sc(C(=O)NCCCN3CCc4ccccc4C3)cc1CO2,-7.27 (active)
10,Cc1ccc(C)c(N2CCN(C(=O)CCCCn3c(=O)[nH]c4ccccc4c3=O)CC2)c1,inactive
11,CCCN1CCN(C(=O)CCCNC(=O)c2ccc(Cl)cc2)CC1,inactive
12,COC(=O)c1ccc(C2C3=C(Nc4nnnn42)c2ccccc2OC3)cc1 (stereo unspecified),inactive
13,CN(/C(=N/S(=O)(=O)c1cccs1)c1ccccc1)c1ccc(O)cc1,inactive
14,CC(=O)c1ccc(S(=O)(=O)Nc2ccc(C(=O)NCC(c3ccccc3)N(C)C)cc2)cc1 (stereo unspecified),inactive
15,Cc1ccccc1-c1nc(CS(=O)(=O)CC(=O)NC(C)c2ccccc2)c(C)o1 (stereo unspecified),inactive
16,Cc1ccc(C)c(N2CCN(C(=O)CCCCCn3c(=S)[nH]c4ccc(N5CCOCC5)cc4c3=O)CC2)c1,-10.9 (active)
17,Cc1ccc(-c2nn(-c3ccccc3)cc2/C=C2\SC(=S)N(CCCCCC(=O)O)C2=O)o1,-7.93 (active)
18,O=C(CCCCCn1c(=S)[nH]c2cc3c(cc2c1=O)OCO3)N1CCN(c2ccc(F)cc2)CC1,inactive
19,CCCCCCOc1ccc(OC(=O)c2cccnc2)cc1,inactive
20,CCCc1ccc(OCc2ccc(C(=O)N/N=C/c3cccc([N+](=O)[O-])c3)o2)c(OC)c1,inactive
21,CCCCCC(O)(CCN1CCCCC1)c1ccccc1 (stereo unspecified),-9.9 (active)
22,Cc1ccc(NS(=O)(=O)c2c(C)[nH]c(C)c2C(=O)N2CCCCC2)c(C)c1,inactive
23,CC(C)C(c1nnnn1CCc1ccccc1)N1CCN(C(=O)c2ccco2)CC1 (stereo unspecified),-10.4 (active)
24,O=C(COC(=O)/C=C/c1ccc(S(=O)(=O)N2CCCCCC2)cc1)NCc1ccccc1Cl,inactive
25,Cc1ccc(N2C(=O)CC(Nc3cccc4ccccc34)C2=O)cc1 (stereo unspecified),-8.55 (active)
26,COc1cc(/C=C/C(=O)N2c3ccccc3Sc3ccc(C(F)(F)F)cc32)cc(OC)c1OC,inactive

row,Compound,B-score
1,CC(C)c1ccc(NC(=O)Cn2ncc3ccccc32)cc1,inactive
2,C/C=C(\C)C(=O)N1CC2(CC(c3cccc(NC(=O)CCCCC)c3)=NO2)C[C@@H]1C(N)=O (stereo partly specified),inactive
3,CSCCC(NS(=O)(=O)c1ccc(C)cc1)C(=O)NCCc1c[nH]c2ccccc12 (stereo unspecified),inactive
4,O=C(CCC1CCN(C(=O)c2cccc(Cl)c2F)CC1)Nc1ccccc1,inactive
5,COc1cccc(NC(=O)CN2CCN(c3nc(-c4cccc(OC)c4)cs3)CC2)c1,inactive
6,O=C(CN1C(=O)c2cccnc2Oc2ccc(Cl)cc21)NCCc1ccccc1,inactive
7,CCS(=O)(=O)C1=NSC2=NC(=O)/C(=C\c3cc(C)n(-c4cccc(OC)c4)c3C)C(=N)N21,-7.01 (active)
8,COc1ccc(C(=O)Nc2ccc(C(=O)NCC3CCCO3)cc2)c(OC)c1OC (stereo unspecified),inactive
9,Cc1cc(C)cc(NS(=O)(=O)c2ccc(F)cc2)c1,inactive
10,C=CCn1c(=O)c(C(=O)NCc2ccc3c(c2)OCO3)c(O)c2ccccc21,inactive
11,O=C(NCCN1CCOCC1)c1ccc(/C=C2\Sc3ccccc3N(Cc3ccc(F)cc3)C2=O)cc1,inactive
12,COCCCNC(=O)CNC(=O)c1nn(-c2ccc(OC)cc2)c(=O)c2ccccc12,inactive
13,Oc1oc(-c2ccccc2Br)nc1/C=N/c1ccccn1,inactive
14,COc1cc(C2OC(c3cc(OC)c(OC)c(OC)c3)C(C)C2C)cc(OC)c1OC (stereo unspecified),inactive
15,CC(=O)C1C(c2cccc(Oc3ccccc3)c2)NC(=O)NC1(O)C(F)(F)F (stereo unspecified),inactive
16,O=C(NCc1ccncc1)C1CCN(C(=O)c2cccc(Cl)c2)CC1,inactive
17,CC1CC(C)CN(CC(=O)N2c3ccccc3CCc3ccccc32)C1 (stereo unspecified),inactive
18,COc1cccc(C(=O)Nc2cccnc2)c1OC,inactive
19,Cc1cc(C)c2nc3nc(C)cc(C)c3c(N)c2c1,-7.22 (active)
20,Cc1nn(Cc2ccc(C(=O)N3N=C(C(F)F)CC3(O)C(F)F)cc2)c(C)c1[N+](=O)[O-] (stereo unspecified),inactive
21,CC(=O)c1cccc(CN2CCC(CO)(Cc3ccccc3)CC2)c1,inactive
22,COc1ccc(-c2cc(C(=O)N(C)Cc3ccc(OC)c(OC)c3OC)c3ccccc3n2)cc1OC,-8.8 (active)
23,CN1C2CCC1CC(NC(=O)c1ccc([N+](=O)[O-])cc1)C2 (stereo unspecified),inactive
24,Cc1cc(Cl)ccc1OCc1nc(-c2ccncc2)no1,inactive
25,C=CCN(C(=O)Cn1ncc2c1-c1cc(C)ccc1OC2)c1ccccc1,inactive
26,Nc1cc(N)nc(SCc2ccc(Cl)cc2)n1,inactive

row,Compound,B-score
1,COc1cc(NS(=O)(=O)c2ccc(NC(=O)CN3C(=O)c4ccccc4C3=O)cc2)ncn1,inactive
2,CCCCOc1ccc(C(C)(O)CCN2CCOCC2)cc1 (stereo unspecified),inactive
3,O=C(NCc1ccncc1)C(=O)NCC1OCCN1S(=O)(=O)c1ccc(Br)cc1 (stereo unspecified),inactive
4,CCOc1cc(/C=N/NC(=O)c2ccc(CSc3nncn3C)cc2)ccc1OCC(=O)N1CCOCC1,inactive
5,COc1cccc(N(CC(=O)NC2CCCC2)C(=O)CCCC(=O)Nc2ccccn2)c1,inactive
6,Cn1nnnc1SCC(=O)N1CCN(C(c2ccccc2)c2ccccc2)CC1,inactive
7,O=C(c1ccccc1Oc1ccccc1)N1CCN(c2ccc(F)cc2)CC1,inactive
8,Cc1nc(N2CCN(c3ccccn3)CC2)c2c(C)c(C(=O)Nc3ccc(F)cc3)sc2n1,-9.74 (active)
9,CCC(=O)N1CCCc2ccccc21,inactive
10,COc1ccccc1CNC(=O)C1CCN(C(=O)[C@@H]2Cc3ccccc3CN2)CC1,inactive
11,CCOc1ccc(CNC(=O)C2CCC(=O)N2C2CCCC2)cc1OC (stereo unspecified),inactive
12,O=C(NCCCN1CCOCC1)c1cc2c(s1)CCC2,inactive
13,Nc1nnc(SCC(=O)NC2CCCc3ccccc32)s1 (stereo unspecified),inactive
14,CC(C)CCn1c(CN(C)Cc2ccccc2)nc2c1c(=O)n(C)c(=O)n2C,inactive
15,Cc1cc(C(=O)NC2CCCc3c2cnn3-c2cccc(C)c2C)c(C)o1 (stereo unspecified),inactive
16,COc1ccc(C(=O)Nc2nc(-c3ccc(S(=O)(=O)N4CCOCC4)cc3)cs2)cc1,-7.75 (active)
17,CCOc1ccc(S(=O)(=O)Nc2ccc(C(=O)NCCCN3CCCC3=O)cc2)cc1,inactive
18,CC(C)N1C(=O)N(c2ccccc2)C(C)(O)CC1(C)C (stereo unspecified),inactive
19,COc1ccc(CN2CCCC(C(=O)c3ccc(Cl)cc3)C2)cc1Cn1cncn1 (stereo unspecified),-10.3 (active)
20,CCOc1ccc(N(C)Cc2cc(=O)oc3ccc(OC)cc23)cc1,inactive
21,COc1ccccc1C(CNC(=O)c1cccc(NS(=O)(=O)c2ccc(Br)cc2)c1)N(C)C (stereo unspecified),-8.15 (active)
22,Cc1ccc(C(=O)CSc2ccccc2C(=O)O)cc1,inactive
23,CC(CC(=O)Nc1ccc(F)cc1F)S(=O)(=O)c1ccc2c(c1)NC(=O)CO2 (stereo unspecified),inactive
